Results from ChEMBL document CHEMBL2346582, “Guanidino anthrathiophenediones as G-quadruplex binders: uptake, intracellular localization, and anti-Harvey-Ras gene activity in bladder cancer cells” (J Med Chem, 2013).
pIC50, pKd: −log10 of the molar value. Active and inactive are the calls of the source. The calls are words filed in the database; no cut-off is given here.

Tests used:
T-24 (human) = assay: Cell cycle arrest in human T24 cells expressing mutant HRAS assessed as accumulation at G2/M phase at 10 uM after 24 hrs by FACS analysis
HEK293 [1] = assay: Cytotoxicity against human HEK293 cells expressing wild type HRAS at 1 to 30 uM after 72 hrs by resazurin assay; format: cell-based; conditions: HEK293, 72 h
In short: (§1)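 Cells seeded at 3000 per well the day before treatment, grown in DMEM with 10% FBS. Ligand added at 1, 2.5, 5, 10, 20, 30 μM for 72 h. Viability measured by resazurin and expressed as % of untreated cells; mean of three independent measurements. IC50 is the concentration reducing proliferation by 50%.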

NIH3T3 [2] = assay: Cellular uptake in mouse NIH/3T3 cells at 0.5 to 10 uM after 10 mins to 8 hrs by flow cytometric analysis; format: ADME, cell-based; conditions: nih3t3, 10 µM
In short: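 Flow cytometric uptake of 10 μM ligand over time (15 min, 1, 2, 6, 8 h; T24, and up to 8 h in NIH 3T3 and 293). Cells plated at 5 × 10^4 per well the day before. Ligand fluorescence detected in FL3 (680 nm), at least 10,000 cells acquired.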

Homo sapiens [3] = species on record: Homo sapiens; assay: Thermal stabilization of human HRAS2 G-quadruplex FAM-CGGGGCGGGGCGGGGGCGGGGGCG-TAMRA DNA assessed as as change in melting temperature at 1:1 DNA:ligand ratio by FRET assay
In short: (§2)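 FRET melting in 50 mM Tris-HCl pH 7.4 with an equimolar ligand:quadruplex ratio (r = 1). Conditions: NRAS RNA and hras-2 in 10 mM KCl; hras-1 in 100 mM KCl, with ΔTM taken from its second transition. Ramp 1 °C/min from 20 to 95 °C after 5 min equilibration. TM and ΔTM (±0.5 K) versus ligand-free quadruplex.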

NIH3T3 [4] = assay: Cellular uptake in mouse NIH/3T3 cells after 4 hrs by FACS flow cytometric analysis in presence of cytochalasin D; format: ADME, cell-based; conditions: nih3t3, 4 h
T-24 [5] = assay: Antiproliferative activity against human T24 cells by trypan blue assay; format: functional, cell-based
T-24 [6] = assay: Binding affinity to HRAS quadruplex DNA mutant in human T24 cells assessed as reduction in gene expression at 0.5 to 5 uM treated for 24 hrs prior to transfection measured 72 hrs post transfection by dual-luciferase reporter gene assay relative to control; format: cell-based
In short: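 T24 cells pretreated 24 h with ligand (0.5, 2.5, 5 μM). Then co-transfected with jet-PEI: firefly reporter (250 ng/well), either HRAS promoter wild type, HRAS promoter with 4 point mutations in the quadruplex motifs, or IL-8 promoter, plus CMV-Renilla (10 ng/well). Dual-Glo read 72 h post-transfection. Firefly/Renilla expressed as T/C × 100 relative to untreated cells.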

NIH3T3 [7] = assay: Cytotoxicity against mouse NIH/3T3 cells at 1 to 30 uM after 72 hrs by resazurin assay; format: cell-based; conditions: NIH3T3, 72 h
In short: as §1

Salmonidae = assay: Thermal stabilization of salmon sperm duplex DNA assessed as melting temperature by FRET assay
Homo sapiens [8] = species on record: Homo sapiens; assay: Thermal stabilization of human HRAS2 G-quadruplex FAM-CGGGGCGGGGCGGGGGCGGGGGCG-TAMRA DNA assessed as as change in melting temperature at 1:4 DNA:ligand ratio by FRET assay
Homo sapiens [9] = species on record: Homo sapiens; assay: Thermal stabilization of human telomeric G-quadruplex FAM-TTAGGGTTAGGGTTAGGGTTAGGG-TAMRA DNA assessed as change in melting temperature at 1:5 DNA:ligand ratio by FRET assay
In short: (§3)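 FRET melting of 200 nM dual-labelled quadruplex in 50 mM Tris-HCl with KCl (100 mM for htelo and hras-1, 10 mM for KRAS and hras-2). Ligand at r = 5 ([ligand]/[quadruplex]; hras-2 tabulated at r = 4). Samples held 5 min at 20 °C, then heated 1 °C/min to 95 °C. ΔTM is the TM with ligand minus TM without ligand (±0.5 K). For hras-1 both biphasic transitions are given.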

HEK293 [10] = assay: Cell cycle arrest in human HEK293 cells expressing wild type HRAS assessed as accumulation at G2/M phase at 10 uM after 24 hrs by FACS analysis; format: functional, cell-based
In short: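 HEK293 cells (wild-type HRAS) treated with ligand for 24 h. Ethanol-fixed, stained with propidium iodide/RNase A, and analysed by FACS (FL2) for G0/G1, S and G2/M fractions.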

Homo sapiens [11] = species on record: Homo sapiens; assay: Thermal stabilization of human NRAS G-quadruplex FAM-GGGAGGGGCGGGUCUGGG-TAMRA RNA assessed as change in melting temperature at 1:1 DNA:ligand ratio by FRET assay
In short: as §2

T-24 [12] = assay: Cell cycle arrest in human T24 cells assessed as accumulation at G2/M phase at 10 uM after 48 to 72 hrs by FACS analysis relative to control; format: functional
In short: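 T24 cells treated with 10 μM ligand for 48 or 72 h. Fixed 1 h at 4 °C in 70% ethanol, then stained with propidium iodide 0.05 mg/mL plus RNase A 0.1 mg/mL for 30 min at room temperature. Analysed by FACS (FL2). Phase percentages compared with control by t-test (p < 0.05).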

[13] = Binding affinity to human HRAS2 G-quadruplex FAM-CGGGGCGGGGCGGGGGCGGGGGCG-TAMRA DNA assessed as quenching of fluorescence emission by FRET titration assay
In short: (§4)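 FRET titration of 200 nM oligonucleotide dual-labelled at its ends with carboxyfluorescein (donor) and tetramethylrhodamine (acceptor), in 50 mM Tris-HCl with KCl (100 mM for htelo and hras-1, 10 mM for KRAS and hras-2). Ligand binding quenches the emission, mainly the acceptor at 580 nm. The fraction of filled sites was fitted to the Hill equation to give apparent KD and the Hill coefficient.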

Homo sapiens [14] = species on record: Homo sapiens; assay: Thermal stabilization of human NRAS G-quadruplex FAM-GGGAGGGGCGGGUCUGGG-TAMRA RNA assessed as melting temperature at 1:1 DNA:ligand ratio by FRET assay
In short: as §2

T-24 [15] = assay: Cytotoxicity against human T24 cells expressing mutant HRAS at 1 to 30 uM after 72 hrs by resazurin assay; format: functional, cell-based; conditions: T-24, 72 h
In short: as §1

Mus musculus = species on record: Mus musculus; assay: Thermal stabilization of mouse KRAS G-quadruplex FAM-GCGGGAGGGAGGGAAGGAGGGAGGGAGGGAG-TAMRA DNA assessed as change in melting temperature at 1:5 DNA:ligand ratio by FRET assay
In short: as §3

[16] = Binding affinity to human HRAS1 G-quadruplex FAM-TCGGGTTGCGGGCGCAGGGCACGGGCG-TAMRA DNA assessed as quenching of fluorescence emission by FRET titration assay
In short: as §4

NIH3T3 [17] = assay: Cellular uptake in mouse NIH/3T3 cells assessed as accumulation in nucleoli at 2.5 uM after 4 hrs by propidium iodide staining-based confocal microscopic analysis; format: ADME, cell-based; conditions: nih3t3, 4 h
In short: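 NIH 3T3 cells on coverslips treated with 2.5 μM ligand for 2 or 4 h. Fixed with paraformaldehyde, DRP1 immunostained (FITC), nuclei stained with propidium iodide. Confocal imaging with 543 nm excitation of ligand fluorescence.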

Row | SMILES | Drug uptake (NIH3T3 [2]) | deltaTm (Homo sapiens [3]) | Drug uptake (NIH3T3 [4]) | Activity (Salmonidae) | deltaTm (Homo sapiens [8]) | deltaTm (Homo sapiens [9]) | deltaTm (Homo sapiens [11]) | pKd [13] | Tm (Homo sapiens [14]) | deltaTm (Mus musculus) | pKd [16] | Drug uptake (NIH3T3 [17]) | Activity (T-24 (human)) | pIC50 (HEK293 [1]) | Activity (T-24 [5]) | Activity (T-24 [6]) | pIC50 (NIH3T3 [7]) | Activity (HEK293 [10]) | Activity (T-24 [12]) | pIC50 (T-24 [15])
1 | N=C(N)NCCCNc1c2c(c(NCCNC(=N)N)c3ccsc13)C(=O)c1ccccc1C2=O | Active | 4 K | Active | Active | 17 K | 21 K | 9 K | 6.43 | 86 °C | 27 K | 6.44 |  | Active | 4.70 | inactive | inactive | < 4.52 | inactive | 12% | 5.10
2 | N=C(N)NCCCNc1c2c(c(NCCCNC(=N)N)c3sccc13)C(=O)c1ccccc1C2=O | Active | 3 K | Active | Active | 17 K | 21 K | 11 K | 6.64 | 88 °C | 33 K | 6.52 | Active | Active | < 4.52 | inactive | inactive | < 4.52 | inactive | 12% | 4.71
3 | N=C(N)NCCCCNc1c2c(c(NCCCCNC(=N)N)c3sccc13)C(=O)c1ccccc1C2=O | Active | 7 K | Active | Active | 26 K | 34 K | > 13 K | 6.55 | > 90 °C | 35 K | 6.68 | Active | Active | < 4.52 | inactive | inactive | < 4.52 | inactive | 12% | 4.72

Second part, led by results:

Row | Drug uptake (NIH3T3 [2]) | deltaTm (Homo sapiens [3]) | Drug uptake (NIH3T3 [4]) | Activity (Salmonidae) | deltaTm (Homo sapiens [8]) | deltaTm (Homo sapiens [9]) | deltaTm (Homo sapiens [11]) | pKd [13] | Tm (Homo sapiens [14]) | deltaTm (Mus musculus) | pKd [16] | Drug uptake (NIH3T3 [17]) | SMILES | Activity (T-24 (human)) | pIC50 (HEK293 [1]) | Activity (T-24 [5]) | Activity (T-24 [6]) | pIC50 (NIH3T3 [7]) | Activity (HEK293 [10]) | Activity (T-24 [12]) | pIC50 (T-24 [15])
4 | Active | 3 K | Active | Active | 19 K | 14 K | 5 K | 6.57 | 82 °C | 15 K | 6.47 | Active | N=C(N)NCCNc1c2c(c(NCCNC(=N)N)c3sccc13)C(=O)c1ccccc1C2=O | Active | < 4.52 | inactive | inactive | 4.70 | inactive | 12% | 5.36
5 | Active | 3 K | Active | Active | 12 K | 23 K | 11 K | 6.55 | 88 °C | 28 K | 6.55 | Active | N=C(N)NCCCNc1c2c(c(NCCNC(=N)N)c3sccc13)C(=O)c1ccccc1C2=O | Active | < 4.52 | inactive | inactive | 4.70 | inactive | 12% | 5.19
